Experimental data reported in ChEMBL document CHEMBL2169869, “Assay and inhibition of diacylglycerol lipase activity” (Bioorg Med Chem Lett, 2012).
The source made the active and inactive calls. The rule behind the calls is not given here.

What was measured:
[1] = system: Bacteria; test: Inhibition of bacterial lipoprotein lipase at 10 uM by FRET assay
[2] = molecular target: T1, Diacylglycerol lipase-alpha (Homo sapiens) (UniProt Q9Y4D2); test: Inhibition of human DAGLalpha expressed in HEK293T cell membrane using [14C]SAG substrate at 10 uM in presence of 0.05% Triton X-100 by scintillation counting based radio-TLC assay; format: cell membranes; details: HEK-293T
T1 sequence (whole entry): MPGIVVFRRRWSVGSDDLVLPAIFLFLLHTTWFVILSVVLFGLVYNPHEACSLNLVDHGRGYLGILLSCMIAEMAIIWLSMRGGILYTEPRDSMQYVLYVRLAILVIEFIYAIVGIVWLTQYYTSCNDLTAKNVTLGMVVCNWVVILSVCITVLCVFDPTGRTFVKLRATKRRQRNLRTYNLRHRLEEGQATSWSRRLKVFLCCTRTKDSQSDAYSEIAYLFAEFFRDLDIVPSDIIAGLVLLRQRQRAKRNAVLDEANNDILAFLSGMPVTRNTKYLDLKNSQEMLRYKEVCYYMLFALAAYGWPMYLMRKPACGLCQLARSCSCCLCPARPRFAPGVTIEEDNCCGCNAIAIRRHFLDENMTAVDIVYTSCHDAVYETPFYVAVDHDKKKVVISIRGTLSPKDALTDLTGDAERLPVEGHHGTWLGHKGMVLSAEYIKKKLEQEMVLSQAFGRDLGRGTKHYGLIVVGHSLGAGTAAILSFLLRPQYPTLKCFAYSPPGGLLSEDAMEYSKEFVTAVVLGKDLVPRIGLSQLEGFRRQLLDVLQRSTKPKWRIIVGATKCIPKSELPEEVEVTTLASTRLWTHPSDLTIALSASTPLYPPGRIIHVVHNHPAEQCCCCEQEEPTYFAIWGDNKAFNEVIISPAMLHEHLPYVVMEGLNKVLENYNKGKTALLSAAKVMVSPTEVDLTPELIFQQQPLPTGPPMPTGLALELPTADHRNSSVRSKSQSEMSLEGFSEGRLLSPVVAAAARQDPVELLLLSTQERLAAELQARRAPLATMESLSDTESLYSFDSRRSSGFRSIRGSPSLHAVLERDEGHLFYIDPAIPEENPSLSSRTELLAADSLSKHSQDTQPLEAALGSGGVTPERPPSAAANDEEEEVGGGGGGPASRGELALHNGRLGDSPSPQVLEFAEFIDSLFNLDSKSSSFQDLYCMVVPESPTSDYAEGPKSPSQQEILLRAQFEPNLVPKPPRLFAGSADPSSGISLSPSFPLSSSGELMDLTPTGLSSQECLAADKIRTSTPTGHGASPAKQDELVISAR
Procedure, shortened: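 Sonicated HEK293T protein (100 μg) in 50 mM Tris pH 7.4 with 10 mM CaCl2. Inhibitor in DMSO (10% DMSO standard) preincubated 15 min at 37 °C. [14C]SAG was added to 20 μM final for 20 min at 37 °C, with Triton X-100 where the line states it. Quenched with 2:1 CHCl3/MeOH. Silica TLC in CHCl3/MeOH/NH4OH 86:14:0.75, then 12 h phosphorimaging. Activity = (2-AG+AA)/(2-AG+AA+SAG). Background-subtracted; n=1–2.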

[3] = molecular target: T2, Diacylglycerol lipase-alpha (Mus musculus) (UniProt Q6WQJ1); test: Inhibition of mouse DAGLalpha expressed in HEK293T cell membrane using [14C]SAG substrate at 1000 nM by scintillation counting based radio-TLC assay; format: cell membranes; details: HEK-293T
T2 sequence (whole entry): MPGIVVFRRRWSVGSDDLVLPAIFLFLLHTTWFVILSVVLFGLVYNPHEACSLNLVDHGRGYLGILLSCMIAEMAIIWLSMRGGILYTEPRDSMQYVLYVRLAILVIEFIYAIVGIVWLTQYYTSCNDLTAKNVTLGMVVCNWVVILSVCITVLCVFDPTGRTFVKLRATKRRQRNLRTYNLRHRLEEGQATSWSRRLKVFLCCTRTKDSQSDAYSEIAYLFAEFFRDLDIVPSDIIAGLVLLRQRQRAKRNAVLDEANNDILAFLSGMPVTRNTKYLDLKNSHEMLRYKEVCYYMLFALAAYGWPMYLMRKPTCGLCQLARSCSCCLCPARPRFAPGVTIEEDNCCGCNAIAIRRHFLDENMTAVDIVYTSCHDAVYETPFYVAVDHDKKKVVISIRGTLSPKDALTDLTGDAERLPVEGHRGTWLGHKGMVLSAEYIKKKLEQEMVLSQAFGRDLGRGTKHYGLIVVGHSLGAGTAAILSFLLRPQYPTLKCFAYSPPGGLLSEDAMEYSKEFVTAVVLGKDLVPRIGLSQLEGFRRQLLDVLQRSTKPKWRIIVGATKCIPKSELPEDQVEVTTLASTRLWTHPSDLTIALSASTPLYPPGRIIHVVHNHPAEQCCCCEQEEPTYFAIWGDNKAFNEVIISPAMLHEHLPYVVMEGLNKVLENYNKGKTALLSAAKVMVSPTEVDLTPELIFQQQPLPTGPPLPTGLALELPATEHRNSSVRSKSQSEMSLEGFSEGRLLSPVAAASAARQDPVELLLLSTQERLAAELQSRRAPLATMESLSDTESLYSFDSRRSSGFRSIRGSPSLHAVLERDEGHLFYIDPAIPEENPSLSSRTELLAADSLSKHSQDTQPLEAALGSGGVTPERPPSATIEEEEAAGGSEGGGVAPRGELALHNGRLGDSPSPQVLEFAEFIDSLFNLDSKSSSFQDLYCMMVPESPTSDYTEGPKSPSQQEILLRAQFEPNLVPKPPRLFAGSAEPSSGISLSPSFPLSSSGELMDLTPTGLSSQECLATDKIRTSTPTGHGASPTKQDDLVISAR

[4] = molecular target: T2, Diacylglycerol lipase-alpha (Mus musculus); test: Inhibition of mouse DAGLalpha expressed in HEK293T cell membrane using [14C]SAG substrate at 10000 nM by scintillation counting based radio-TLC assay; format: cell membranes; details: HEK-293T
[5] = molecular target: T1, Diacylglycerol lipase-alpha (Homo sapiens); test: Inhibition of human DAGLalpha expressed in HEK293T cell membrane using [14C]SAG substrate at 10 uM in detergent free solution by […]; format: cell-based; details: HEK-293T
[6] = molecular target: T1, Diacylglycerol lipase-alpha (Homo sapiens); test: Inhibition of human DAGLalpha expressed in HEK293T cell membrane using [14C]SAG substrate at 10 uM in presence of 0.05% Triton X-100 by […]; format: cell-based; details: HEK-293T
[7] = molecular target: T1, Diacylglycerol lipase-alpha (Homo sapiens); test: Inhibition of human DAGLalpha expressed in HEK293T cell membrane using [14C]SAG substrate at 10 uM in detergent free solution by scintillation counting based radio-TLC assay; details: HEK-293T
[8] = Inhibition of bacterial lipoprotein lipase by FRET assay; set-up: species or system Bacteria
Procedure, shortened: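 Purified enzymes: bacterial lipoprotein lipase (0.46 μg) or porcine pancreatic lipase type II (1.0 μg, suspended in 1:9 DMSO/water). Run in 50 mM Tris pH 7.4 with 10 mM CaCl2. Substrate was the pyrene-dinitrophenyl ether lipid FRET reporter at 25 μM, with compounds screened at 10 μM. Fluorescence was read at ex 320/em 400 nm, and percent inhibition was taken at 1.5 h; n = 1 or 2.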

SMILES | inhibition [1] [%] | inhibition [2] [%] | inhibition [3] [%] | inhibition [4] [%] | inhibition [5] [%] | inhibition [6] [%] | inhibition [7] | IC50 [8] [µM]
CCCCCCCCCCC[C@@H](C[C@@H]1OC(=O)[C@H]1CCCCCC)OC(=O)[C@H](NC=O)[C@H](C)CC | 86 | 78 | 69 | 85 | 90 | 98 | – | –
CCCCCCCCCCC[C@@H](C[C@@H]1OC(=O)[C@H]1CCCCCC)OC(=O)[C@H](NC=O)[C@@H](C)CC | 68 | 86 | 75 | 90 | 90 | 98 | – | –
O=C(Oc1ccc([N+](=O)[O-])cc1)N1CCC(C(O)(c2ccc3c(c2)OCO3)c2ccc3c(c2)OCO3)CC1 | 36 | – | – | 3 | 59 | – | inactive | –
CCCCCCCCCCC[C@@H](C[C@@H]1OC(=O)[C@H]1CCCCCC)OC(=O)[C@H](CC)NC=O | 80 | 99 | 96 | 100 | 93 | 100 | – | –
CCCCCCCCCCC[C@@H](C[C@@H]1OC(=O)[C@H]1CCCCCC)OC(=O)[C@@H](NC=O)[C@H](C)CC | 61 | 95 | 88 | 100 | 92 | 99 | – | –
CCCCCCCCCCC[C@@H](C[C@@H]1OC(=O)[C@H]1CCCCCC)OC(=O)[C@@H](NC=O)[C@@H](C)CC | 84 | 98 | 96 | 96 | 92 | 99 | – | –
CCCCCCCCCCC[C@@H](C[C@@H]1OC(=O)[C@H]1CCCCCC)OC(=O)[C@H](CC(C)C)NC=O [ORLISTAT] | – | 100 | – | – | – | – | 100% | 0.1
